{"source": "ChEMBL document CHEMBL4251685", "about": "“Microthecaline A, a Quinoline Serrulatane Alkaloid from the Roots of the Australian Desert Plant Eremophila microtheca” (J Nat Prod, 2018)", "key": {"[1]": {"assay": "Selectivity index, ratio of IC50 for HEK293 cells to IC50 for chloroquine-sensitive Plasmodium falciparum 3D7", "assay_type": "toxicity", "conditions": "human; read-out: Ratio IC50"}, "[2]": {"assay": "Selectivity index, ratio of IC50 for HEK293 cells to IC50 for chloroquine-resistant Plasmodium falciparum Dd2", "assay_type": "toxicity", "conditions": "human; read-out: Ratio IC50"}, "Plasmodium falciparum [3]": {"test_system": "Plasmodium falciparum", "assay": "Antimalarial activity against chloroquine-sensitive Plasmodium falciparum 3D7 after 72 hrs by DAPI staining based fluorescence assay", "assay_type": "functional, organism-based", "conditions": "3D7, 72 h"}, "Plasmodium falciparum [4]": {"test_system": "Plasmodium falciparum", "assay": "Antimalarial activity against chloroquine-resistant Plasmodium falciparum Dd2 after 72 hrs by DAPI staining based fluorescence assay", "assay_type": "functional, organism-based", "conditions": "Dd2, 72 h"}, "[5]": {"assay": "Cytotoxicity against HEK293 cells assessed as inhibition of cell growth at 80 uM after 72 hrs by alamar blue assay relative to control", "assay_type": "cell-based", "conditions": "human, read-out: GI", "method_in_brief": "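HEK293 human embryonic kidney cells; the reported value is the average percent inhibition measured at 80 μM.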"}, "HEK293": {"test_system": "HEK293", "assay": "Cytotoxicity against HEK293 cells assessed as inhibition of cell growth at 10 uM after 72 hrs by alamar blue assay", "assay_type": "cell-based", "conditions": "human, hek293, 72 h"}, "Plasmodium falciparum [6]": {"test_system": "Plasmodium falciparum", "assay": "Antimalarial activity against chloroquine-sensitive Plasmodium falciparum 3D7 at 10 uM after 72 hrs by DAPI staining based fluorescence assay", "assay_type": "functional, organism-based"}, "Plasmodium falciparum [7]": {"test_system": "Plasmodium falciparum", "assay": "Antimalarial activity against chloroquine-resistant Plasmodium falciparum Dd2 at 10 uM after 72 hrs by DAPI staining based fluorescence assay", "assay_type": "functional, organism-based"}}, "note": "Active and inactive are the calls of the source. No cut-off for these calls is given here."}
{"compound": "COc1ccc(C[C@H](N)C(=O)N[C@H]2[C@@H](O)[C@H](n3cnc4c(N(C)C)ncnc43)O[C@@H]2CO)cc1", "note": "[PUROMYCIN]", "values": [{"measurement": "selectivity ratio", "setting": "[1]", "result": 9}, {"measurement": "selectivity ratio", "setting": "[2]", "result": 10.5}]}
{"compound": "CC(C)=CCCc1cnc2c(C)cc(O)c3c2c1CC[C@H]3C", "values": [{"measurement": "IC50", "setting": "Plasmodium falciparum [3]", "result": 7.7, "unit": "µM"}, {"measurement": "IC50", "setting": "Plasmodium falciparum [4]", "result": 17.2, "unit": "µM"}, {"measurement": "inhibition at 72 h, 80 µM", "setting": "[5]", "result": 62, "unit": "%"}, {"measurement": "selectivity ratio", "setting": "[1]", "result": 5.2}, {"measurement": "selectivity ratio", "setting": "[2]", "result": 2.3}]}
{"compound": "CCN(CC)CCCC(C)Nc1ccnc2cc(Cl)ccc12", "note": "(stereo not drawn) [CHLOROQUINE]", "values": [{"measurement": "growth inhibition (GI)", "setting": "HEK293", "result": "Not Active"}]}
{"compound": "COc1cc(C)c2ncc(CCC=C(C)C)c3c2c1[C@H](C)CC3", "values": [{"measurement": "Activity", "setting": "Plasmodium falciparum [6]", "result": "inactive"}, {"measurement": "Activity", "setting": "Plasmodium falciparum [7]", "result": "inactive"}]}
{"compound": "C[C@H]1[C@H](OC(=O)CCC(=O)O)O[C@@H]2O[C@@]3(C)CC[C@H]4[C@H](C)CC[C@@H]1[C@@]24OO3", "note": "[ARTESUNATE]", "values": [{"measurement": "IC50", "setting": "Plasmodium falciparum [4]", "result": 0.001, "unit": "µM"}, {"measurement": "selectivity ratio", "setting": "[1]", "result": 11600}, {"measurement": "selectivity ratio", "setting": "[2]", "result": 10000}]}
